The record followed here is BindingDB's records for doi:10.1016/j.bmc.2007.11.023 (2008).

The assay has as its target Mitochondrial complex I; NADH oxidoreductase (Bos taurus, UniProt P25708+P52505). Kind of assay: Inhibition of NADH-ubiquinone oxidoreductase assessed as NADH oxidase activity in bovine heart submitochondrial particles. An outline of the steps:
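Bovine heart submitochondrial particles (sonicated mitochondria isolated by differential centrifugation) in air-saturated 75 mM sodium potassium phosphate, pH 7.4, with 1 mM each EDTA and MgCl2, at 30 °C and 42–219 µg/mL protein. Compounds added in methanol (≤2% v/v) and preincubated 4 min. The reaction is started with 0.16 mM NADH (final). Oxidation is followed over 4 min as A340 decrease. Means of 2–4 independent experiments.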

The structures appear in SMILES notation.

Sequence of Mitochondrial complex I; NADH oxidoreductase (P25708 21-464 limits assumed, other chains not shown): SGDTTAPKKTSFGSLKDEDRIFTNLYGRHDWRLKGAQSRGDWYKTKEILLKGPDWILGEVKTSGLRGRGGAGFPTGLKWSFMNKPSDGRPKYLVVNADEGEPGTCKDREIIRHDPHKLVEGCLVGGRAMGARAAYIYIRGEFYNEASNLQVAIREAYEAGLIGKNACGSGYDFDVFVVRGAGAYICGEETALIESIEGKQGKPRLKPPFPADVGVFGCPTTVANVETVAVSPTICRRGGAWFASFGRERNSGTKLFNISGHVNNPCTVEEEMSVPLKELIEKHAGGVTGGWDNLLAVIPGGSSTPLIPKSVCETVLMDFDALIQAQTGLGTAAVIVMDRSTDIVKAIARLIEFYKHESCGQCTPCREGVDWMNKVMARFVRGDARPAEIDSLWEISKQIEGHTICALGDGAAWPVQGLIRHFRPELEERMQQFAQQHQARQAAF

In general, IC50 refers to the concentration that gives 50% inhibition. Consider `CCCC1(O)C(=O)C(C)C(=O)N=C1C=CC(C)C/C=C/C(C)C` (configuration not stated) [IROMYCIN E], for which the concentration for half-maximal inhibition (IC50) is over 25.3 µM.
For the compound `CCCC1C(=O)C(C)(O)C(=O)N=C1C=CC(C)C/C=C/C(C)C` (configuration not stated) [IROMYCIN F], the IC50 is over 25.3 µM.
